DNMT1 inh: human DNMT1 methyltransferase inhibitors, primary screen, biochemical, molecular beacon, fluorescence, HinP1I cleavage, uHTS. DNA (cytosine-5)-methyltransferase 1 (Homo sapiens), P26358. inhibition (reported as % activation of signal), % at 10 µM. 0.83% of 360,000 active; in the data active = inhibition above about 50%
STEP block: STEP phosphatase inhibitors, primary screen, biochemical, fluorescence intensity, uHTS; Tyrosine-protein phosphatase non-receptor type 5 (Homo sapiens), P54829; recombinant STEP, OMFP fluorogenic substrate; inhibition, % at 20 µM; 0.25% of 360,000 active; AID 588621, 2011;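 active = inhibition at 20 µM, scaled per plate between control wells, above about 37%, limit read from the data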;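 also: 0% = DMSO with enzyme and substrate and 100% = substrate only without enzyme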
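material = STEP tyrosine phosphatase | reagent = fluorogenic phosphatase substrate OMFP at 25 µM final | doses = single compound dose of 20 µM, 1% DMSO final | schedule = 20 min reaction, room temperature, in the dark | measured by = fluorescence, 480/540 nm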
SUMO1-SIM PPI: modulators of SUMO1 protein-protein interactions, primary screen, biochemical, uHTS; Small ubiquitin-related modifier 1 (Homo sapiens), P63165; SUMO1 binding to a labelled peptide, TR-FRET, 1 h; inhibition, % at 20 µM; 0.33% of 360,000 active; in the data active = inhibition above about 37%
NadD inh: inhibitors of S. aureus NadD, primary screen, biochemical, colorimetric, uHTS; purified NadD enzyme, colorimetric absorbance read-out; inhibition, % at 20 µM; 0.78% of 360,000 active; AID 602399, 2012; in the data active = inhibition above about 26%
Scp1 inh: Scp-1 phosphatase inhibitors, primary screen, biochemical, colorimetric, uHTS | Carboxy-terminal domain RNA polymerase II polypeptide A small phosphatase 1 (Homo … | Recombinant Scp1, phosphopeptide, malachite green phosphate absorbance | inhibition, % at 20 µM | 0.88% of 340,000 active | AID 493091, 2011;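 active = inhibition above about 50% at 20 µM, limit read from the data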;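 also: plate controls were DMSO wells with enzyme for no effect and wells lacking enzyme for full effect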
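Test system: SCP-1 phosphatase catalytic domain, residues 76-261; measured by: colorimetric phosphate reagent with accelerator and stabiliser, absorbance at 630 nm; timing: enzyme reaction 45 min at room temperature, colour 5 min, stabilisation 30 min; also added: Phosphorylated 17-residue peptide substrate; compound dosing: one concentration, 20 µM, with 1.0% DMSO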
LMPTP block: LMPTP phosphatase inhibitors, primary screen, biochemical, fluorescence intensity, uHTS; Low molecular weight phosphotyrosine protein phosphatase (Homo sapiens), P24666; recombinant LMPTP-A, OMFP fluorogenic substrate; inhibition, % at 20 µM; 0.22% of 360,000 active;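 active = compounds that cut the enzyme signal by at least half of the control window in the single-dose screen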;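 also: plate controls were DMSO wells with enzyme plus substrate for no effect and substrate without enzyme for full effect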
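Test system – LMPTP-A phosphatase enzyme · Quantity – 0.625 nM LMPTP-A final · Reagent – OMFP substrate, 400 µM final · Dosing – one test concentration per compound, 20 µM, with 3% DMSO overall · Timing – 50 min enzyme reaction at room temperature, protected from light · Detection – fluorescence intensity · Controls – substrate-only low control, DMSO enzyme-plus-substrate high control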
Beacon interf DR: spectral interference with molecular beacon fluorescence, dose response, artefact control for DNMT1 inhibitor project, biochemical, fluorescent molecular beacon; shares compounds with DNMT1 inh; spectral interference counter-screen; IC50, µM; 200 tested, under 10 active; AID 602382, 2012; call rule not given here
DNMT1 confirm: DNMT1 methyltransferase inhibitor retest, confirmation, biochemical, molecular beacon, fluorescence, single concentration | shares compounds with DNMT1 inh | DNMT1 molecular beacon HinP1I cleavage | inhibition, % at 10 µM | 8% of 2,300 active | AID 602385, 2012;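 active = average inhibition of at least 30% in the single-concentration confirmation test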
DNMT1 interf: counter-screen for DNMT1 inhibitors: spectral interference; DNMT1 molecular beacon spectral interference counterscreen, fluorescence 485/520; activation (fluorescence interference), % at 10 µM; AID 602387; shares compounds with DNMT1 inh; 1% of 2,300 active;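 active = activation of at least 30% at 10 µM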;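 also: DNMT1 catalytic domain with a HinP1I cleavage step and a FAM/dabcyl DNA beacon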
Starred values were filed as active, the others as inactive. Sampled rows, rich in hits. Any-hit rate of the full collection: about 2.4%.

Screening NC(=O)c1cn(C2CCCCC2)c2ccccc2c1=O returned DNMT1 inh -0.4, STEP block 0.4, SUMO1-SIM PPI 1.5, NadD inh -6.9, Scp1 inh -4.5 and LMPTP block -2.0.
Screening CCc1ccc(N2C(=O)NC(=O)/C(=C\c3cc(C)n(-c4cc(C(=O)O)cc(C(=O)O)c4)c3C)C2=O)cc1 returned DNMT1 inh 72.6*, STEP block 12.7, SUMO1-SIM PPI 17.6, NadD inh -0.7, Scp1 inh 35.9, LMPTP block -1.2, DNMT1 confirm 4.2 and DNMT1 interf 3.4.
Screening O=C1CC(N2CCC(n3c(=O)[nH]c4ccccc43)CC2)C(=O)N1c1ccc(F)cc1 (configuration not stated) returned DNMT1 inh 61.0*, STEP block 0.8, SUMO1-SIM PPI 5.1, NadD inh 0.0, Scp1 inh 6.2, LMPTP block 1.9, DNMT1 confirm 0.1 and DNMT1 interf 2.4.
O=C(c1cc2cc3ccc(Cl)cc3nc2o1)N1CCC2(CC1)OCCO2 was read as DNMT1 inh -2.6, STEP block -1.6, SUMO1-SIM PPI -23.3, NadD inh -2.7, Scp1 inh -10.0 and LMPTP block 1.0.
O=C1NCN(c2ccccc2)C12CCN(C(c1ccccc1)c1nnnn1Cc1ccccc1)CC2 (configuration not stated) was read as DNMT1 inh -7.6, STEP block 0.0, SUMO1-SIM PPI -0.1, NadD inh 6.4 and LMPTP block 2.3.
For COc1ccc(N2C(=O)/C(=C/c3ccc(C)o3)C(=O)NC2=S)cc1 the results were DNMT1 inh 87.0*, STEP block 4.5, SUMO1-SIM PPI 17.8, NadD inh 24.5, Scp1 inh 42.4, LMPTP block 0.2, DNMT1 confirm 11.2 and DNMT1 interf -0.7.
Cc1cc(/C=C2\C(=O)NC(=O)N(Cc3ccco3)C2=O)c(C)n1-c1ccc(O)cc1 was read as DNMT1 inh 72.5*, STEP block -1.6, SUMO1-SIM PPI 14.4, NadD inh 23.9, Scp1 inh 20.8, LMPTP block 7.3, DNMT1 confirm 5.7 and DNMT1 interf 2.2.
CC(N)C(=O)c1ccco1 (configuration not stated) was read as DNMT1 inh 1.9, STEP block -3.1, SUMO1-SIM PPI -1.0, NadD inh -0.5, Scp1 inh -12.3 and LMPTP block -1.9.
CC(C)(C)c1o[nH]c(=O)c1CC(N)C(=O)O (configuration not stated) was read as DNMT1 inh -3.4, STEP block -0.7, SUMO1-SIM PPI 1.8, NadD inh -3.7, Scp1 inh -1.2 and LMPTP block -1.7.
For O=C(O)Cn1cc(/C=C2\C(=O)NC(=O)N(c3ccc(Cl)cc3)C2=O)c2ccccc21 the results were DNMT1 inh 67.5*, STEP block -0.3, SUMO1-SIM PPI 1.1, NadD inh -1.5, Scp1 inh -11.0, LMPTP block 1.0, DNMT1 confirm 5.0 and DNMT1 interf 3.4.
`O=C(O)Cn1cc(C=C2C(=O)NC(=O)NC2=O)c2ccccc21` gave DNMT1 inh 4.9, STEP block 3.0, SUMO1-SIM PPI -14.5, NadD inh -1.0, Scp1 inh 5.3 and LMPTP block 0.1.
Screening Cc1cc(/C=C2\C(=O)NC(=O)N(Cc3ccco3)C2=O)c(C)n1-c1ccc(C(=O)O)cc1 returned DNMT1 inh 86.3*, STEP block 8.0, SUMO1-SIM PPI 8.8, NadD inh -5.3, Scp1 inh 61.0*, LMPTP block 9.9, DNMT1 confirm 7.7 and DNMT1 interf -1.3.
`Cc1ccc(/C=C2\C(=O)NC(=S)N(c3cccc(F)c3)C2=O)o1` gave DNMT1 inh 72.1*, STEP block 4.4, SUMO1-SIM PPI 28.4, NadD inh 7.1, Scp1 inh 37.9, LMPTP block 2.6, DNMT1 confirm 23.4 and DNMT1 interf 2.1.
Screening COC(=O)C1=C(c2cccc(OCc3ccccc3)c2)C[C@@H]2CC[C@H]1N2C(=O)NCc1ccc([N+](=O)[O-])cc1 returned DNMT1 inh -11.3, STEP block 2.1, SUMO1-SIM PPI -3.5, NadD inh -3.8, Scp1 inh -23.9 and LMPTP block 7.2.
Screening Cc1cc(/C=C2\C(=O)NC(=O)N(c3ccc(Cl)cc3)C2=O)c(C)n1-c1sc2c(c1C#N)CCCC2 returned DNMT1 inh 78.8*, STEP block 4.9, SUMO1-SIM PPI 48.8*, NadD inh 46.7*, Scp1 inh -1.8, LMPTP block 2.3, Beacon interf DR >99, DNMT1 confirm 32.2* and DNMT1 interf -3.7.
`CNCC(O)c1cc(OCc2ccccc2)c(OCc2ccccc2)cc1F` (configuration not stated) gave DNMT1 inh -4.0, STEP block 2.8, SUMO1-SIM PPI -11.8, NadD inh -6.8, Scp1 inh -8.2 and LMPTP block 0.2.
Cc1ccc(-n2c(C)cc(/C=C3/C(=O)NC(=O)N(Cc4ccco4)C3=O)c2C)cc1 was read as DNMT1 inh 41.2, STEP block 1.9, SUMO1-SIM PPI 0.9, NadD inh 14.4, Scp1 inh 8.7 and LMPTP block 2.2.
CN1CCN(c2ccc(/C=C3\C(=O)NC(=S)N(c4cccc(Br)c4)C3=O)o2)CC1 was read as DNMT1 inh -5.4, STEP block -12.8, SUMO1-SIM PPI -117.0, NadD inh 9.6, Scp1 inh -7.1 and LMPTP block 7.2.
For O=c1[nH]c2ccccc2n1C1CCN(CCCC(c2ccc(F)cc2)c2ccc(F)cc2)CC1 the results were DNMT1 inh -13.1, STEP block 1.8, SUMO1-SIM PPI -3.3, NadD inh 5.8, Scp1 inh -6.2 and LMPTP block 21.0.

Assay outcomes deposited in PubChem by Sanford-Burnham Center for Chemical Genomics.
